Measured values as given in publication PMC9574760 (Food Chemistry: Molecular Sciences, 2022).
Ends that are not written are not given here.

Experiments:
elastase [1] = biological target: T1, elastase (Sus scrofa, UniProt P00772); conditions: bovine elastin peptides; ref Liu, Su, Zhou, Zhang, Zheng, & Zhao, 2018; cited from earlier work
elastase [2] = biological target: T1, elastase; assay: Elastase inhibition test; format: biochemical
In short: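 Elastase from the commercial supply; test compound in 50 mM Tris-HCl, pH 8.0. The 1 mM substrate solution and the sample (buffer for the negative control) were mixed and A410 was read. Then 100 mU/mL elastase was added and incubated 5 min at 25℃, stopped with 2 M HCl, and A410 was read again. EGCG reference at 0.5 mg/mL; three independent experiments.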

porcine pepsin = assay: In vitro simulated gastric digestion stability, RP-HPLC; format: in vitro ADME; conditions: pig, simulated gastric fluid with porcine pepsin, pH 2
In short: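 Test peptide was digested with […] porcine pepsin at pH 2.0 ([…] KCl-HCl) and an enzyme:substrate ratio of 1:30 (w/w). Digestion ran 2 h at 37℃, shaking at 170 rpm. Enzyme was inactivated in boiling water for 10 min and the digest centrifuged at 6000 × g for 15 min. Peptide before and after digestion was compared by C18 RP-HPLC with water/0.1 % TFA and acetonitrile/0.1 % TFA, 1.0 mL/min, 220 nm detection; triplicate.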

T1 sequence (P00772 27-266): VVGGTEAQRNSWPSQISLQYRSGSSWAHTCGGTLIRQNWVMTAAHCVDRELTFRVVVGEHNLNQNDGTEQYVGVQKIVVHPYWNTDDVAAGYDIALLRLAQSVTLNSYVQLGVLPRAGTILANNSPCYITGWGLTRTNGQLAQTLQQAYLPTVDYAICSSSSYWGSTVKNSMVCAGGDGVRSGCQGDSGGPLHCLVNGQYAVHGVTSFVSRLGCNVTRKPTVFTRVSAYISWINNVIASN

Substance | elastase inhibitory activity (in words) (elastase [1]) | IC50 (elastase [2]) [µM] | remaining at 2 h, 1 mg/mL (porcine pepsin) [%]
GPGGVGAL | weakly active |  | 
GLGPGVG | weakly active |  | 
GLPY | most active |  | 
FFVPF [FFVPF, Phe-Phe-Val-Pro-Phe] |  | 715 | 87.5 ± 1.24
